Source: PubChem (several laboratories)
JNK3 inh: blocks human JNK3 kinase activity; inhibition, % at 8 µM; AID 746; purified JNK3 kinase activity, HTS; actives 0.61% (n = 60,000); P53779; in the data active = inhibition above about 17%;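 note: 0% = DMSO and 100% = reference inhibitor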
D1 allo mod: allosterically modulates the human D1 dopamine receptor; actives 5.9% (n = 58,000); P21728; B-score at 10 µM; AID 641; HEK293 D1, CRE-luciferase, dopamine EC30 potentiation; actives deviate in either direction;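 active = luminescence count or its row- and column-corrected plate score outside the 99.7% band of the plate's sample wells, on either side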
SF-1 act: activates the human nuclear receptor SF-1 | CHO-K1 Gal4-SF-1 LBD luciferase reporter; % increase over DMSO SF-1-specific signal | Q13285 | activation, % at 10 µM | actives 1.9% (n = 65,000);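 active = activation above the mean activation of all tested compounds plus 3 SD, cut at about 50% in these data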
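System: CHO-K1 cells with Gal4–hSF-1 LBD chimera plus Gal4-driven luciferase; quantity: 4,000 CHO-K1 cells per well; compound: one dose, 10 µM compound, 1% DMSO; times: 20 h compound treatment, 37 °C; measured by: SteadyLite luciferase luminescence; read-out: percent activation versus DMSO; benchmarks: DMSO and mock-transfected background; replicates: one test per compound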
HEK293 NFkB inh: inhibitors of the PMA/ionomycin-induced NF-kB reporter in HEK293 cells. HEK-293 NF-kB luciferase reporter, luminescence. AID 465. inhibition, % at 3 µM. actives 0.21% (n = 62,000);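 active = inhibition above the mean of all tested compounds plus 3 SD, cut at about 40% in these data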;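 note: 0% = stimulated DMSO wells and 100% = 10 µM reference inhibitor 5653914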
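Timing: 1 h pretreatment, 16 h stimulation, 37 °C; system: HEK-293 cells with stable firefly luciferase reporter driven by four HIV NF-kB elements; doses: 3 µM once, 0.30% DMSO; measured by: luciferase luminescence; control set: DMSO and 10 µM reference inhibitor; repeats: single test; reagent: PMA plus ionomycin mix as NF-kB-activating stimulus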
RORa activator: RORA (human) activation | P35398 | CHO-K1 Gal4-RORA LBD luciferase reporter, luminescence; percent increase over mock-subtracted basal signal | activation, % at 10 µM | actives 1.5% (n = 65,000) | AID 560;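 active = activation above the mean of all tested compounds plus 3 SD, cut at about 49% in these data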;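 note: 0% = DMSO-treated RORA cells and 100% = added signal equal to DMSO minus mock-transfected cells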
Target sequence (P35398 whole entry, looked up, the tested form may be a part): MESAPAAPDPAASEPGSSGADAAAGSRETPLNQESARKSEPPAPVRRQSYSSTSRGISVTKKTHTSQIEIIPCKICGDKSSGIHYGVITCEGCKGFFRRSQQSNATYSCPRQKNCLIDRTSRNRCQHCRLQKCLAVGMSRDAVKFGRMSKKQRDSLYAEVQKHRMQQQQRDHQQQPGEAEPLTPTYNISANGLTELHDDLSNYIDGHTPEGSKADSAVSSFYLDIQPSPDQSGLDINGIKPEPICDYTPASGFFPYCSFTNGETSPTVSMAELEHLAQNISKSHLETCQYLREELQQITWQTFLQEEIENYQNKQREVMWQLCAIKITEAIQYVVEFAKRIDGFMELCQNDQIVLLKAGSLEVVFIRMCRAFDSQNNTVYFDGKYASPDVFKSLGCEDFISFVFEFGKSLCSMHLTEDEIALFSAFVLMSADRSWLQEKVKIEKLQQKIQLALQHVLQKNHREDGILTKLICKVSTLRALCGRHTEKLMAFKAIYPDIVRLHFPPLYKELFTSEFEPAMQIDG
* hit, by the source's call; · = not tested or not shown. Most compounds without a hit are left out; they make up all but 7.9% or so of the library.

SMILES	JNK3 inh	D1 allo mod	SF-1 act	HEK293 NFkB inh	RORa activator
COc1ccc(C(=O)c2ccc(OC)c(N)c2)cc1N	0	0.46	42	20	66*
COc1ccc(NC(=O)COC(=O)c2cnccn2)cc1Cl	-3	·	-10	13	-1
O=C(Nc1ccc(NC(=O)C2CC2)nc1)c1cccs1	9	-1.2	52*	-1	18
O=C(Nc1sc2c(c1C(=O)O)CCCCC2)c1ccco1	-1	-2.6	57*	-54	62*
COC(=O)c1cccc(Cn2nnc3ccccc3c2=O)c1	17*	3.9	-8	11	-8
Cc1ccc(-c2nnc(N3CCOCC3)c3ccccc23)cc1S(=O)(=O)NCC1CCCO1 (stereo not given)	-6	2.3	-10	14	3
Oc1cc(NCc2cccnc2)ccc1-c1nc2ccccc2o1	0	0.019	38	-24	61*
COc1ccc(-c2noc(-c3ccc(Cl)cc3)n2)cc1	-5	-1.6	28	-12	49*
O=C1C2CC=C(Cl)CC2C(=O)N1CN(Cc1ccco1)CN1C(=O)C2CC=C(Cl)CC2C1=O (stereo not given)	10	0.09	0	-3	-6
Cc1ccc2[nH]c(-c3cccc(N)c3)cc2c1	-3	-1	51*	-39	55*
COc1cc(NC(=O)c2cc3sccc3n2C)cc(OC)c1	-3	-1.3	106*	-12	61*
O=C(NCc1ccccc1)N(Cc1nc2ccccc2c(=O)[nH]1)C1CCCC1	6	·	17	22	4
CCOCCCNC(=O)C(NC(=O)CC1NC(=O)NC1=O)c1ccc(Cl)cc1 (stereo not given)	·	-0.64	-2	5	5
COC(=O)c1c(-c2cccnc2)csc1NC(=O)c1cc(C)on1	6	0.21	80*	-32	57*
CC(C)c1ccc(NC(=O)C2C3C=CC4(CN(CCCN5CCOCC5)C(=O)C24)O3)cc1 (stereo not given)	9	-0.82	0	14	-3
Cn1c(C(=O)Nc2ccc3c(c2)OCCO3)cc2c(=O)n(C)c3ccccc3c21	-2	-4.5*	-19	8	5
COc1ccc(-n2nc3cc(C)c(NC(=O)C(C)C)cc3n2)cc1	1	-4.2	39	-40	40
CCOc1ccc(-c2nc(-c3ccccc3)no2)cc1OCC	-1	-0.026	84*	-9	49*
COc1ccc(-c2ccc(-c3noc(-c4ccco4)n3)c(OC)n2)cc1	-1	0.93	31	14	16
CCn1c(COc2cccc(OC)c2)nnc1SCC(=O)Nc1cccc(OC)c1	-2	-0.48	-4	8	-8
Cc1c(C(=O)Nc2ccccn2)oc2ccccc12	-1	0.0015	69*	-32	40
COc1ccc(NC(=O)c2cc(-c3ccc(C)o3)nc3ccccc23)cc1OC	-5	-4.7*	24	8	53*
COc1ccc(NC(=O)COn2nnc3ccc(Cl)cc32)cc1OC	-7	-2.6*	-13	26	5
CCN1CCN(C(=O)c2cnn3c(C(F)F)cc(-c4ccc(C)cc4)nc23)CC1	·	·	-9	9	28
O=C(CN1C(=O)CCS(=O)(=O)c2ccccc21)Nc1cccc(Cl)c1	·	·	-14	11	-6
SMILES	JNK3 inh	D1 allo mod	SF-1 act	HEK293 NFkB inh	RORa activator
CSc1nc(-c2ccco2)cc(-c2ccccc2)c1C#N	0	0.52	-9	3	-4
CCCN1CCC(N(C)CCc2ccc(OC)c(OC)c2)CC1	3	-0.83	-1	16	-21
C=CCOn1c(=O)c(=O)n(OCc2ccccc2)c2ccccc21	1	-0.0079	-1	12	-7
COc1cccc2c1OC1(C)CC2NC(=O)N1c1cccc(C(=O)Nc2ccc3c(c2)OCCO3)c1 (stereo not given)	·	-1.1	5	5	35
CCOC(=O)N1CCN(c2ncnc3c2oc2nc(C)c4c(c23)CC(C)(C)OC4)CC1	4	1.7	9	12	-12
COc1ccc(-n2nc3cc(C)c(N)c(Br)c3n2)cc1	-4	·	64*	-58	50*
Cc1nnc(NC(=O)CCC(=O)N2CCN(CCc3ccccc3)CC2)s1	1	·	-13	8	13
CC1=CC(C)(C)Nc2ccc(OC(=O)CN3C(=O)CCC3=O)cc21	-5	-0.19	-14	40*	-15
O=C(Nc1nc(-c2cccnc2)cs1)c1ccc(S(=O)(=O)N2CCOCC2)cc1	2	-0.27	24	10	-20
COc1cc2c(cc1OC)CN(C(=O)C(C)(C)C)CC2	·	0.44	·	·	·
CCc1ccc(C2CC(c3ccc(C)cc3)n3nc(N)nc3N2)cc1 (stereo not given)	6	·	-6	7	-1
CCOC(=O)c1c(NC(=O)c2cc(C3CC3)on2)sc2c1CCCC2	5	0.52	11	-9	-21
CC(C)(C)C(=O)Nc1ccc(-c2cn3ccsc3n2)cc1	6	-5.4*	-33	12	-32
CN1CCN(c2ccc(NC(=O)c3cccc(OCc4ccccc4)c3)cc2)CC1	-5	-5.9*	5	9	-3
C(=N\c1nccs1)/Nc1nccs1	2	2.4	1	20	1
COc1ccc(-c2nc(C3CCCCC3)no2)cc1OC	-11	·	57*	-2	42
COc1ccc(-c2nnc(CSc3nc4ccccc4c(=O)n3C)o2)cc1OC	-1	8.5*	3	7	4
CCC(Sc1nc2ccccc2c(=O)n1CC1CCCO1)C(=O)NCc1cccnc1 (stereo not given)	·	0.078	10	8	-5
CCCCn1cnc2c(cnn2-c2ccc(Cl)cc2)c1=O	-7	-1.3	65*	-11	28
CC(=O)N1c2c(cc(Br)cc2S(=O)(=O)N2CCN(C(=O)c3ccco3)CC2)CC1C (stereo not given)	·	0.36	3	13	5
CC(=O)Nc1c(O)n(C)c2ccccc12	3	·	-10	-3	-8
CCN1CCN(c2nc(-c3cccnc3)nc3ccccc23)CC1	2	-4.3*	-3	12	-23
Cc1ccc(C2CCN(C(=O)Nc3ccccc3)C2)cc1 (stereo not given)	2	-0.39	58*	-20	92*
CCCn1c(SCC(=O)N2CCCc3ccccc32)nc2c1c(=O)n(C)c(=O)n2C	1	4.2*	-3	9	-14
Cc1cc(C)cc(OCC(=O)Nc2cccc(-c3nnc(-c4ccco4)o3)c2)c1	2	-3.4*	22	-7	30
CCCC(=O)Nc1ccc(NC(=O)c2cccs2)cn1	·	-0.039	18	5	8
COc1cccc(C=Nc2ccc3c(c2)OCCO3)c1O	5	-0.36	-8	11	3
COc1cccc(C2=NOC(C(=O)Nc3cc(OC)c(OC)c(OC)c3)C2)c1 (stereo not given)	81*	0.7	16	12	-6
CCCC1=C(C(=O)OCC)C(c2ccc(N(C)C)cc2)n2ncnc2N1 (stereo not given)	9	1.3	-1	8	2
